pEC50, pIC50: −log10 of the molar value. Active and inactive are the calls of the source.
Tests used:
Jurkat/A4 [1] = assay: Induction of apoptosis in human Jurkat/A4 cells assessed as Bcl-2 expression at 300 nM after 24 to 48 hrs Western blotting analysis; assay type: functional, cell-based
Procedure, shortened: (§1)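 Cells in RPMI-1640 with 10% FCS at 37 °C, 5% CO2, were treated for 24 or 48 h, then washed in cold PBS. They were lysed 30 min at 4 °C in 20 mM Tris-HCl pH 7.4, 1% Triton X-100, 150 mM NaCl and protease inhibitors. Equal protein was run on 12% SDS-PAGE and blotted to PVDF, with 5% milk block. Primary MoAb 2 h RT, HRP anti-mouse 60 min, ECL; β-actin loading control.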

[2] = Cell cycle arrest in human Jurkat/A4 cells assessed as decrease in accumulation at G0/G1 phase at 300 nM after 24 hrs by propidium iodide staining-based flow cytometric analysis; assay type: functional
Jurkat/A4 [3] = assay: Cytotoxicity against human Jurkat/A4 cells assessed as cell death treated for 2 hrs followed by cultivation in drug-free medium for 7 days; assay type: functional, cell-based
Procedure, shortened: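 Jurkat/A4 cells in RPMI-1640 with 10% fetal calf serum are exposed for two hours, then cultured seven days in drug-free medium and scored for delayed cell death.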

[4] = Induction of apoptosis in human Jurkat/A4 cells assessed as active caspase 3 expression at 300 nM after 24 hrs by FITC-conjugated flow cytometric analysis (reference value: 1.1%); assay type: functional
Jurkat [5] = assay: Induction of apoptosis in human Jurkat cells assessed as active caspase 3 expression at 30 nM after 48 hrs by FITC-conjugated flow cytometric analysis (reference value: 3.3%); assay type: functional
Jurkat [6] = assay: Cell cycle arrest in human Jurkat cells assessed as accumulation at sub-G1 phase at 30 nM after 48 hrs by propidium iodide staining-based flow cytometric analysis (reference value: 12.2%); assay type: functional
Jurkat/A4 [7] = assay: Induction of apoptosis in human Jurkat/A4 cells assessed as reduction of XIAP expression at 300 nM after 24 hrs Western blotting analysis; assay type: functional, cell-based; procedure, shortened: as §1
[8] = Induction of apoptosis in human Jurkat/A4 cells assessed as active caspase 3 expression at 300 nM after 48 hrs by FITC-conjugated flow cytometric analysis (reference value: 1.1%); assay type: functional
Jurkat/A4 [9] = assay: Induction of apoptosis in human Jurkat/A4 cells assessed as micronuclei formation at 300 nM after 48 hrs by May-Grunwald-Giemsa staining-based microscopic analysis; assay type: functional, cell-based
Procedure, shortened: (§2)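 Jurkat or Jurkat/A4 suspension cultures in RPMI-1640 with 10% FCS at 37 °C, 5% CO2 were treated for 48 h alongside untreated controls. Cells were cytospun, stained May–Grünwald–Giemsa and examined by light microscopy with a 100× objective for nuclear and mitotic abnormalities.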

Jurkat [10] = assay: Induction of apoptosis in human Jurkat cells assessed as micronuclei formation at 15 nM after 48 hrs by May-Grunwald-Giemsa staining-based microscopic analysis; assay type: functional, cell-based; procedure, shortened: as §2
Jurkat/A4 [11] = assay: Induction of apoptosis in human Jurkat/A4 cells assessed as condensed and fragmented nuclei at 300 nM after 48 hrs by May-Grunwald-Giemsa staining-based microscopic analysis; assay type: functional, cell-based; procedure, shortened: as §2
Jurkat/A4 [12] = assay: Induction of apoptosis in human Jurkat/A4 cells assessed as caspase 9 activation at 300 nM after 24 to 48 hrs by Western blotting analysis; assay type: functional, cell-based; procedure, shortened: as §1
[13] = Induction of apoptosis in human Jurkat/A4 cells assessed as PARP-1 cleavage at 300 nM after 48 hrs by FITC-conjugated flow cytometric analysis (reference value: 0.9%); assay type: functional
Jurkat/A4 [14] = assay: Induction of apoptosis in human Jurkat/A4 cells assessed as caspase 2 activation at 300 nM after 24 to 48 hrs by Western blotting analysis; assay type: functional, cell-based; procedure, shortened: as §1
Jurkat [15] = assay: Induction of apoptosis in human Jurkat cells assessed as small cell fragments with unequally segregated chromosomes enclosed by cell membrane at 15 nM after 48 hrs by May-Grunwald-Giemsa staining-based microscopic analysis; assay type: functional; procedure, shortened: as §2
Jurkat [16] = assay: Induction of apoptosis in human Jurkat cells assessed as caspase 2 activation at 30 nM after 24 to 48 hrs by Western blotting analysis; assay type: functional, cell-based; procedure, shortened: as §1
Jurkat [17] = assay: Cytotoxicity against human Jurkat cells assessed as cell viability after 48 hrs by trypan blue exclusion assay; assay type: functional, cell-based
Procedure, shortened: (§3)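 Compound added to exponentially growing Jurkat or Jurkat/A4 cells in RPMI-1640 with 10% FCS at 37 °C. Viable cells counted directly by trypan blue exclusion after 48 h. EC50 taken by linear interpolation of survival data. Mean±SD from three independent experiments.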

Jurkat [18] = assay: Induction of apoptosis in human Jurkat cells assessed as caspase 9 activation at 30 nM after 48 hrs by Western blotting analysis; assay type: functional, cell-based; procedure, shortened: as §1
[19] = Cytotoxicity against multidrug-resistant human HL60/TX1000 cells after 72 hrs by MTS assay; assay type: functional, cell-based; details: HL60/TX1000, 72 h
[20] = Cytotoxicity against human MES-SA cells after 72 hrs by MTS assay; assay type: functional, cell-based
Paracentrotus lividus [21] = assay: Antimitotic activity against sea urchin embryo model assessed as cleavage arrest of fertilized egg compound treated at 8 to 20 mins post-fertilization and 45 to 55 mins prior to first mitotic cycle completion measured 2.5 to 5.5 hrs post-fertilization; assay type: functional
Procedure, shortened: (§4)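 Fertilized eggs are exposed 8–20 min after fertilization to 2-fold decreasing concentrations. Stocks are 10 mM in DMSO, then diluted 10-fold in 95% EtOH; final DMSO is at most 0.05% and EtOH at most 1%. Embryos are kept as a monolayer, up to 2000 embryos/mL, in filtered seawater at room temperature. The value is the threshold concentration giving cleavage alteration, embryo death before hatching or full mitotic arrest. Duplicates were run.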

Jurkat [22] = assay: Induction of apoptosis in human Jurkat cells assessed as Bcl-2 expression at 30 nM after 24 to 48 hrs Western blotting analysis; assay type: functional, cell-based; procedure, shortened: as §1
[23] = Cytotoxicity against human MES-SA/Dx5 cells after 72 hrs by MTS assay; assay type: functional, cell-based; details: MES-SA/Dx5, 72 h
Jurkat [24] = assay: Induction of apoptosis in human Jurkat cells assessed as active caspase 3 expression at 30 nM by FITC-conjugated flow cytometric analysis; assay type: functional, cell-based; details: TDE = time-dependent effect
HL-60 = assay: Cytotoxicity against human HL60 cells after 72 hrs by MTS assay; assay type: functional, cell-based; details: HL-60, 72 h
Jurkat [25] = assay: Induction of apoptosis in human Jurkat cells assessed as active caspase 3 expression at 30 nM after 24 hrs by FITC-conjugated flow cytometric analysis (reference value: 3.3%); assay type: functional
[26] = Cell cycle arrest in human Jurkat/A4 cells assessed as increase in accumulation at G2/M phase at 300 nM after 24 hrs by propidium iodide staining-based flow cytometric analysis; assay type: functional
Jurkat/A4 [27] = assay: Induction of apoptosis in human Jurkat/A4 cells assessed as small cell fragments with unequally segregated chromosomes enclosed by cell membrane at 300 nM after 48 hrs by May-Grunwald-Giemsa staining-based microscopic analysis; assay type: functional; procedure, shortened: as §2
Jurkat [28] = assay: Induction of apoptosis in human Jurkat cells assessed as PARP-1 cleavage at 30 nM after 48 hrs by FITC-conjugated flow cytometric analysis (reference value: 3.5%); assay type: functional
[29] = Cytotoxicity against human Jurkat/A4 cells assessed as cell death at 1 uM after 48 hrs by trypan blue exclusion assay relative to control; assay type: functional; procedure, shortened: as §3
Paracentrotus lividus [30] = assay: Antimitotic activity against sea urchin embryo free-swimming blastula model assessed as embryo spinning compound treated at 8 to 10 hrs post-fertilization measured after 0.25 to 20 hrs; assay type: functional, Blastula stage
Jurkat [31] = assay: Cell cycle arrest in human Jurkat cells assessed as increase in accumulation at G2/M phase at 30 nM after 24 hrs by propidium iodide staining-based flow cytometric analysis; assay type: functional
Jurkat [32] = assay: Induction of apoptosis in human Jurkat cells assessed as reduction of XIAP expression at 30 nM after 24 hrs Western blotting analysis; assay type: functional, cell-based; procedure, shortened: as §1
Jurkat [33] = assay: Induction of apoptosis in human Jurkat cells assessed as condensed and fragmented nuclei at 15 nM after 48 hrs by May-Grunwald-Giemsa staining-based microscopic analysis; assay type: functional, cell-based; procedure, shortened: as §2
Jurkat [34] = assay: Cell cycle arrest in human Jurkat cells assessed as decrease in accumulation at G0/G1 phase at 30 nM after 24 hrs by propidium iodide staining-based flow cytometric analysis; assay type: functional
Paracentrotus lividus [35] = assay: Antimitotic activity against sea urchin embryo model assessed as cleavage alteration of fertilized egg compound treated at 8 to 20 mins post-fertilization and 45 to 55 mins prior to first mitotic cycle completion measured 2.5 to 5.5 hrs post-fertilization; assay type: functional; procedure, shortened: as §4
[36] = Cell cycle arrest in human Jurkat/A4 cells assessed as accumulation at sub-G1 phase at 300 nM after 48 hrs by propidium iodide staining-based flow cytometric analysis (reference value: 17.1%); assay type: functional

With COc1ccc(-c2cnnn2-c2cc(OC)c(OC)c(OC)c2)cc1 as the compound, how does the Activity (Jurkat/A4 [1]) read?
Its Activity is “inactive”.

And the Activity [2]?
Its Activity is “Active”.

What about the Activity (Jurkat/A4 [3]) of the same compound?
The Activity was “Active”.

And the Activity [4]?
The Activity was 1.8%.

What about the Activity (Jurkat [5]) of the same compound?
The Activity was 32.1%.

What about the Activity (Jurkat [6]) of the same compound?
Its Activity is 43.4%.

And the Activity (Jurkat/A4 [7])?
Its Activity is “inactive”.

What about the Activity [8] of the same compound?
The Activity was 1.6%.

And the Activity (Jurkat/A4 [9])?
Its Activity is “Active”.

What about the Activity (Jurkat [10]) of the same compound?
The Activity was “Active”.

What about the Activity (Jurkat/A4 [11]) of the same compound?
The Activity was “Active”.

What about the Activity (Jurkat/A4 [12]) of the same compound?
The Activity was “inactive”.

What about the Activity [13] of the same compound?
The Activity was 2.5%.

What about the Activity (Jurkat/A4 [14]) of the same compound?
Its Activity is “inactive”.

What about the Activity (Jurkat [15]) of the same compound?
Its Activity is “Active”.

What about the Activity (Jurkat [16]) of the same compound?
Its Activity is “Active”.

What about the pEC50 (Jurkat [17]) of the same compound?
Its pEC50 is 7.52.

What about the Activity (Jurkat [18]) of the same compound?
Its Activity is “Active”.

What about the pIC50 [19] of the same compound?
The pIC50 was 7.70.

What about the pIC50 [20] of the same compound?
Its pIC50 is 7.70.

What about the EC (Paracentrotus lividus [21]) of the same compound?
The EC was 0.2 µM.

What about the Activity (Jurkat [22]) of the same compound?
Its Activity is “inactive”.

And the pIC50 [23]?
The pIC50 was 7.70.

What about the Activity (Jurkat [24]) of the same compound?
The Activity was “tde”.

And the pIC50 (HL-60)?
Its pIC50 is 7.70.

What about the Activity (Jurkat [25]) of the same compound?
The Activity was 19.6%.

And the Activity [26]?
The Activity was “Active”.

What about the Activity (Jurkat/A4 [27]) of the same compound?
Its Activity is “Active”.

And the Activity (Jurkat [28])?
Its Activity is 61.4%.

And the Activity [29]?
The Activity was under 20%.

And the EC (Paracentrotus lividus [30])?
The EC was 1 µM.

What about the Activity (Jurkat [31]) of the same compound?
Its Activity is “Active”.

What about the Activity (Jurkat [32]) of the same compound?
The Activity was “Active”.

And the Activity (Jurkat [33])?
Its Activity is “Active”.

And the Activity (Jurkat [34])?
Its Activity is “Active”.

And the EC (Paracentrotus lividus [35])?
Its EC is 0.02 µM.

And the Activity [36]?
The Activity was 26.2%.

— ChEMBL document CHEMBL3102739, “Synthesis and antiproliferative activity of conformationally restricted 1,2,3-triazole analogues of combretastatins in the sea urchin embryo model and against human cancer cell lines” (Bioorg Med Chem, 2014)
